Experimental data from ChEMBL document CHEMBL2407061, “Medicinal chemistry of dihydropyran-based medium ring macrolides related to aspergillides: selective inhibition of PI3Kα” (J Med Chem, 2013).
Active and inactive are the calls of the source. No cut-off for these calls is given here.

Columns and labels:
[1] = tested on: HL-60; assay: Cell cycle arrest in human HL60 cells assessed as accumulation at G0/G1 phase at 20 uM after 6 hrs using by propidium iodide staining by FACS analysis (reference value: 6%); type: functional
[2] = tested on: A-375; assay: Antiproliferative activtiy against human A375 cells assessed as growth inhibition after 48 hrs by MTT assay; type: functional, cell-based; details: A-375, 48 h
Outline: (§1)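 15000 cells per well in 200µl medium, exposed to a range of concentrations for 48 h (compounds in DMSO, diluted in complete medium). MTT (20µl of 2.5 mg/ml) added for 2 h at 37°C, formazan dissolved in DMSO, OD read at 570 nm. Viability = OD test/OD control ×100. IC50 taken from the concentration–survival curve after blank subtraction.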

[3] = tested on: HL-60; assay: Induction of apoptosis in human HL60 cells assessed as mitochondrial membrane potential loss at 20 uM after 6 hrs by RH 123 staining-based flow cytometer analysis (reference value: 6%); type: functional
Outline: (§2)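 1×10^6 HL-60 cells in 12-well plates, exposed to 5, 10 or 20 µM for 6 h. Rhodamine 123 added 30 min before the end. Cells collected at 400 g, washed once in PBS, and fluorescence read in the FL-1 channel of a flow cytometer.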

[4] = tested on: HL-60; assay: Induction of apoptosis in human HL60 cells assessed as early apoptotic cells at 20 uM after 6 hrs by Annexine V/propidium iodide staining-based FACS flow cytometry analysis (reference value: 4%); type: functional
[5] = tested on: HL-60; assay: Cell cycle arrest in human HL60 cells assessed as accumulation at G0/G1 phase at 10 uM after 6 hrs using by propidium iodide staining by FACS analysis (reference value: 6%); type: functional
[6] = tested on: PC-3; assay: Antiproliferative activtiy against human PC3 cells assessed as growth inhibition after 48 hrs by MTT assay; type: functional, cell-based; details: PC-3, 48 h; outline: as §1
[7] = Cytotoxicity against human FR2 cells after 48 hrs by MTT assay; type: cell-based; details: FR2, 48 h; outline: as §1
[8] = tested on: HL-60; assay: Induction of apoptosis in human HL60 cells assessed as late apoptotic cells at 5 uM after 6 hrs by Annexine V/propidium iodide staining-based FACS flow cytometry analysis (reference value: 2%); type: functional
[9] = tested on: HL-60; assay: Induction of apoptosis in human HL60 cells assessed as mitochondrial membrane potential loss after 6 hrs by RH 123 staining-based flow cytometer analysis; type: functional, cell-based; outline: as §2
[10] = tested on: HL-60; assay: Induction of apoptosis in human HL60 cells assessed as early apoptotic cells at 5 uM after 6 hrs by Annexine V/propidium iodide staining-based FACS flow cytometry analysis (reference value: 4%); type: functional
[11] = target: Phosphatidylinositol 4,5-bisphosphate 3-kinase catalytic subunit alpha isoform (Homo sapiens) (UniProt P42336); assay: Inhibition of PI3K p110 alpha in human HL60 cells by Western blotting analysis; type: cell-based; details: HL-60
Outline: (§3)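 Treated and untreated HL-60 cells spun at 400g at 4°C, washed in PBS and lysed in RIPA buffer for whole-cell lysate. 60 µg protein per lane run on SDS-PAGE and probed with primary antibodies. ECL chemiluminescence detection, with β-actin as the loading control.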

[12] = tested on: HL-60; assay: Induction of apoptosis in human HL60 cells assessed as mitochondrial membrane potential loss at 10 uM after 6 hrs by RH 123 staining-based flow cytometer analysis (reference value: 6%); type: functional; outline: as §2
[13] = tested on: HL-60; assay: Induction of apoptosis in human HL60 cells assessed as decrease in expression of cytochrome c in mitochondrial fraction after 6 hrs by Western blot analysis; type: functional, cell-based
Outline: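 4×10^6 HL-60 cells treated for 6 h. Cytosolic fraction from a 2 min digitonin lysis then 12000g spin; mitochondrial fraction lysed in RIPA. Cytochrome c detected by western blot, with COX IV as the mitochondrial loading control and β-actin as the cytosolic loading control.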

[14] = tested on: HL-60; assay: Cell cycle arrest in human HL60 cells assessed as accumulation at G0/G1 phase at 5 uM after 6 hrs using by propidium iodide staining by FACS analysis (reference value: 6%); type: functional
[15] = target: Phosphatidylinositol 4,5-bisphosphate 3-kinase catalytic subunit alpha isoform (Homo sapiens) (UniProt P42336); assay: Inhibition of PI3K p110 alpha in human HL60 cells assessed as inhibition of AKT phosphorylation at T308 by Western blotting analysis; type: cell-based; details: HL-60; outline: as §3
[16] = tested on: HL-60; assay: Inhibition of human ERK 1/2 expression in human HL60 cells by Western blotting analysis; type: functional, cell-based; outline: as §3
[17] = target: Phosphatidylinositol 4,5-bisphosphate 3-kinase catalytic subunit alpha isoform (Homo sapiens) (UniProt P42336); assay: Inhibition of PI3K p110 alpha in human HL60 cells assessed as PARP 1 clevage by Western blotting analysis; type: cell-based; details: HL-60; outline: as §3
[18] = target: Phosphatidylinositol 4,5-bisphosphate 3-kinase catalytic subunit alpha isoform (Homo sapiens) (UniProt P42336); assay: Inhibition of PI3K p110 alpha in human HL60 cells assessed as inhibition of AKT phosphorylation at AKT S473 by Western blotting analysis; type: cell-based; details: HL-60; outline: as §3
[19] = tested on: HL-60; assay: Antiproliferative activtiy against human HL60 cells assessed as growth inhibition after 48 hrs by MTT assay; type: functional, cell-based; details: HL-60, 48 h; outline: as §1
[20] = target: Phosphatidylinositol 4,5-bisphosphate 3-kinase catalytic subunit alpha isoform (Homo sapiens) (UniProt P42336); assay: Inhibition of PI3K p110 alpha in human HL60 cells assessed as caspase 3 clevage by Western blotting analysis; type: cell-based; details: HL-60; outline: as §3
[21] = target: Phosphatidylinositol 4,5-bisphosphate 3-kinase catalytic subunit alpha isoform (Homo sapiens) (UniProt P42336); assay: Inhibition of PI3K p110 alpha in human HL60 cells assessed as effect on total AKT level by Western blotting analysis; type: cell-based; details: HL-60; outline: as §3
[22] = tested on: HL-60; assay: Induction of apoptosis in human HL60 cells assessed as change in nuclear morphology at 5 to 20 uM after 6 hrs by Hoechst 33258 staining-based inverted fluorescence analysis; type: functional, cell-based
Outline: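 HL-60 cells exposed for 6 h. Spun at 400 g, washed twice in PBS, stained 30 min at room temperature under subdued light with Hoechst 33258 (10 µg/ml in citrate/phosphate buffer with 0.05% Tween 20). Mounted in PBS:glycerol 1:1 and viewed by UV-excitation fluorescence microscopy for nuclear changes and apoptotic bodies.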

[23] = tested on: HL-60; assay: Induction of apoptosis in human HL60 cells assessed as mitochondrial membrane potential loss at 5 uM after 6 hrs by RH 123 staining-based flow cytometer analysis (reference value: 6%); type: functional; outline: as §2
[24] = target: Phosphatidylinositol 4,5-bisphosphate 3-kinase catalytic subunit alpha isoform (Homo sapiens) (UniProt P42336); assay: Inhibition of PI3K p110 alpha in human HL60 cells assessed as inhibition of GSK3 beta phosphorylation by Western blotting analysis; type: cell-based; details: HL-60; outline: as §3
[25] = tested on: HL-60; assay: Induction of apoptosis in human HL60 cells assessed as late apoptotic cells at 10 uM after 6 hrs by Annexine V/propidium iodide staining-based FACS flow cytometry analysis (reference value: 2%); type: functional
[26] = target: Phosphatidylinositol 4,5-bisphosphate 3-kinase catalytic subunit alpha isoform (Homo sapiens) (UniProt P42336); assay: Inhibition of PI3K p110 alpha in human HL60 cells assessed as inhibition of mTOR phosphorylation by Western blotting analysis; type: cell-based; details: HL-60; outline: as §3
[27] = tested on: HL-60; assay: Induction of apoptosis in human HL60 cells assessed as change in cell morphology after 6 hrs
[28] = tested on: HL-60; assay: Induction of apoptosis in human HL60 cells assessed as late apoptotic cells at 20 uM after 6 hrs by Annexine V/propidium iodide staining-based FACS flow cytometry analysis (reference value: 2%); type: functional
[29] = tested on: HL-60; assay: Induction of apoptosis in human HL60 cells assessed as blebbing and shrinkage of cells at 5 to 20 uM after 6 hrs by phase contrast microscopy
[30] = tested on: HL-60; assay: Induction of apoptosis in human HL60 cells assessed as early apoptotic cells at 10 uM after 6 hrs by Annexine V/propidium iodide staining-based FACS flow cytometry analysis (reference value: 4%); type: functional

Phosphatidylinositol 4,5-bisphosphate 3-kinase catalytic subunit alpha isoform (Homo sapiens), sequence (P42336 whole entry, canonical isoform): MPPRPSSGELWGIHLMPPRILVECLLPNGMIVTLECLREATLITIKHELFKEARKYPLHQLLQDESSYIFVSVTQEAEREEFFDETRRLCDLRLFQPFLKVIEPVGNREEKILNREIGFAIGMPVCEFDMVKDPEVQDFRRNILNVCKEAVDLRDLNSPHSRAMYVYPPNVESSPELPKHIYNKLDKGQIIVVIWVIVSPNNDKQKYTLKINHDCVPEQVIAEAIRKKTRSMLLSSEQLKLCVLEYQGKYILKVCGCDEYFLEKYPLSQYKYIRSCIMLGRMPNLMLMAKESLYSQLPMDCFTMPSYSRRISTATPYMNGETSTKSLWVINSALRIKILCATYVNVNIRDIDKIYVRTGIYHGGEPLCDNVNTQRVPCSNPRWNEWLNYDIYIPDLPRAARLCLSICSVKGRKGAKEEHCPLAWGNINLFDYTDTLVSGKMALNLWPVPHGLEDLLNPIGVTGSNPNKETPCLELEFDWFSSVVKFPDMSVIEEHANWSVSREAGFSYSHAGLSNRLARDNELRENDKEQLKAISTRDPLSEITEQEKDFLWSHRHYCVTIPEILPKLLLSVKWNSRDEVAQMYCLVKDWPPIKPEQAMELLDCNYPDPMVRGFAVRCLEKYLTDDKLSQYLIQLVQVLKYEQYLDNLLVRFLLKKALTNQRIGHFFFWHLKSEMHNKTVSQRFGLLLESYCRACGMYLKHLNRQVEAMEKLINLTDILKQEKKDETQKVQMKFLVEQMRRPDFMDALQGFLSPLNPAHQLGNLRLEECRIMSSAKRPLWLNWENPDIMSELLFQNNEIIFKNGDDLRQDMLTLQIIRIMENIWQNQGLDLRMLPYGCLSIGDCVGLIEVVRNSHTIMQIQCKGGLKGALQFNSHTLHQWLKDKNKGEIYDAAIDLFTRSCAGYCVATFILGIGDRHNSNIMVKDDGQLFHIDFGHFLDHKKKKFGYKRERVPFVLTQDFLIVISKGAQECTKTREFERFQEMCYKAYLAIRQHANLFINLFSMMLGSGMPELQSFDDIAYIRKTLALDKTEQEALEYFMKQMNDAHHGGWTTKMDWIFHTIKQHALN

## CO[C@H]1C=C[C@H]2C/C=C\C[C@H](c3ccc(-c4ccccc4C(F)(F)F)cc3)OC(=O)C[C@@H]1O2
[1]
  Activity: 37%
[2]
  IC50: 9.64 µM
[3]
  Activity: 62%
[4]
  Activity: 37%
[5]
  Activity: 30%
[6]
  IC50: 7.36 µM
[7]
  IC50: ≥ 100 µM
[8]
  Activity: 3%
[9]
  Activity: Dose-dependent effect
[10]
  Activity: 25%
[11]
  inhibition: Active
[12]
  Activity: 36%
[13]
  Activity: Active
[14]
  Activity: 24%
[15]
  inhibition: Active
[16]
  inhibition: inactive
[17]
  inhibition: Dose-dependent effect
[18]
  inhibition: Active
[19]
  IC50: 1.1 µM
[20]
  inhibition: Dose-dependent effect
[21]
  inhibition: inactive
[22]
  Activity: Dose-dependent effect
[23]
  Activity: 21%
[24]
  inhibition: Active
[25]
  Activity: 4%
[26]
  inhibition: Active
[27]
  Activity: Dose-dependent effect
[28]
  Activity: 4%
[29]
  Activity: Active
[30]
  Activity: 32%

## CO[C@H]1C=C[C@H]2C/C=C\C[C@H](c3ccc(Br)cc3)OC(=O)C[C@@H]1O2
[2]
  IC50: 5.45 µM
[6]
  IC50: 15.8 µM
[19]
  IC50: 10 µM

## O=C1C[C@@H]2O[C@@H](C=C[C@@H]2O)C/C=C\C[C@H](c2ccc(F)cc2)O1
[2]
  IC50: 20.8 µM
[6]
  IC50: 35.8 µM
[19]
  IC50: 40.2 µM

## C[C@H]1CCC/C=C/[C@H]2CC[C@H](O)[C@H](CC(=O)O1)O2
[19]
  IC50: 32.8 µM

## C[C@H]1CCC/C=C/[C@H]2CC[C@H](O)[C@@H](CC(=O)O1)O2
[19]
  IC50: 81.2 µM

## COc1ccc(CO[C@H]2C=C[C@H]3C/C=C\C[C@H](c4ccc5ccccc5c4)OC(=O)C[C@@H]2O3)cc1
[2]
  IC50: > 100 µM
[6]
  IC50: 45.4 µM
[19]
  IC50: 10.2 µM

## O=C1C[C@@H]2O[C@@H](C=C[C@@H]2O)C/C=C\C[C@H](c2ccc3ccccc3c2)O1
[2]
  IC50: 50 µM
[6]
  IC50: 21.5 µM
[19]
  IC50: 30.9 µM

## COc1ccc(CO[C@H]2C=C[C@H]3C/C=C\C[C@H](c4ccc(F)cc4)OC(=O)C[C@@H]2O3)cc1
[2]
  IC50: 4.76 µM
[6]
  IC50: 2.23 µM
[19]
  IC50: 8.83 µM

## CCO[C@H]1C=C[C@H]2C/C=C\C[C@H](c3ccc(Cl)cc3)OC(=O)C[C@@H]1O2
[2]
  IC50: 4.9 µM
[6]
  IC50: 9.16 µM
[19]
  IC50: 5.7 µM

## CCO[C@H]1C=C[C@H]2C/C=C\C[C@H](c3ccc(OC)cc3)OC(=O)C[C@@H]1O2
[2]
  IC50: 62.7 µM
[6]
  IC50: 56 µM
[19]
  IC50: 69.9 µM

## CCO[C@H]1C=C[C@H]2C/C=C\CC[C@H](C)OC(=O)C[C@@H]1O2
[2]
  IC50: 57 µM
[6]
  IC50: 78 µM
[19]
  IC50: 69.7 µM
